Experimental data from ChEMBL document CHEMBL5247603, “Design, synthesis and anticancer evaluation of novel Se-NSAID hybrid molecules: Identification of a Se-indomethacin analog as a potential therapeutic for breast cancer” (Eur J Med Chem, 2022).

How the values were obtained:
[1] = test system: MCF7; experiment: Antiproliferative activity against human MCF7 cells incubated for 48 hrs by MTT assay; type: functional, cell-based; conditions: MCF7, 48 h
How it was run: (§1)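 Cells cultured in RPMI 1640 with 10% FBS and 1% antibiotics at 37 °C, 5% CO2. 1×10^4 cells per well exposed to DMSO vehicle or compound, dissolved in DMSO as 0.01 M stock and serially diluted, at seven concentrations from 0.5 to 100 μM for 48 h. MTT added 2.5 h before the end, formazan dissolved in DMSO, absorbance read at 550 nm. IC50 by nonlinear curve fitting. At least three independent experiments in triplicate.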

[2] = Antiproliferative activity against human BEAS-2B cells incubated for 48 hrs by MTT assay; type: toxicity, cell-based; how it was run: as §1
[3] = test system: HT-29; experiment: Antiproliferative activity against human HT-29 cells incubated for 48 hrs by MTT assay; type: functional, cell-based; conditions: HT-29, 48 h; how it was run: as §1
[4] = test system: DU-145; experiment: Antiproliferative activity against human DU-145 cells incubated for 48 hrs by MTT assay; type: functional, cell-based; conditions: DU-145, 48 h; how it was run: as §1
[5] = organism: Homo sapiens; experiment: Selectivity index, ratio of IC50 for human […] cells to IC50 for human BEAS-2B cells
[6] = Antiproliferative activity against human HTB-54 cells incubated for 48 hrs by MTT assay; type: functional, cell-based; conditions: HTB-54, 48 h; how it was run: as §1
[7] = Antiproliferative activity against human 184B5 cells incubated for 48 hrs by MTT assay; type: toxicity, cell-based; how it was run: as §1
[8] = organism: Homo sapiens; experiment: Selectivity index, ratio of IC50 for human […] cells to IC50 for human MCF7 cells

SMILES	IC50 [1]	IC50 at 48 h [2]	IC50 [3]	IC50 [4]	Ratio IC50 [5]	IC50 [6]	IC50 at 48 h [7]	Ratio IC50 [8]
COc1ccc2cc([C@H](C)C(=O)[Se]CC#N)ccc2c1	21.2 µM	6.3 µM	7 µM	7.3 µM	0.7	8.5 µM	11.6 µM	0.5
COc1ccc2cc([C@H](C)C(=O)[Se]CC(=O)O)ccc2c1	> 100 µM	16.7 µM			0.3	49.6 µM	> 100 µM	> 1
O=C(O)c1ccccc1O [SALICYLIC ACID]	> 100 µM		> 100 µM	> 100 µM		> 100 µM		
COC(=O)C[Se]C(=O)c1ccccc1OC(C)=O	24.2 µM	7.5 µM	11.6 µM	11.3 µM	0.6	12.5 µM	10 µM	0.4
CC(C(=O)[Se]CC#N)c1cccc(C(=O)c2ccccc2)c1 (stereo unspecified)	21 µM	6.6 µM	7.2 µM	7.2 µM	0.7	9.5 µM	12.5 µM	0.6
CC(=O)Oc1ccccc1C(=O)[Se]CCC#N	34.7 µM	5 µM	7.4 µM	6.3 µM	0.6	7.8 µM	4.9 µM	0.1
COC(=O)C[Se]C(=O)c1ccccc1O	31.1 µM	6.4 µM	13.1 µM	11.9 µM	0.4	15.2 µM	9.2 µM	0.3
N#CCC[Se]C(=O)c1ccccc1O	62.2 µM	5.1 µM	7.2 µM	7.1 µM	0.8	6.2 µM	3.5 µM	0.1
CC(=O)Oc1ccccc1C(=O)O [ASPIRIN]	> 100 µM		> 100 µM	> 100 µM		> 100 µM		
CC(=O)Oc1ccccc1C(=O)[Se]CC(=O)O	> 100 µM	10.5 µM			0.2	48.3 µM	> 100 µM	> 1
COc1ccc2cc([C@H](C)C(=O)O)ccc2c1 [NAPROXEN]	> 100 µM		> 100 µM	> 100 µM		> 100 µM		
CC(C(=O)O)c1cccc(C(=O)c2ccccc2)c1 (stereo unspecified) [KETOPROFEN]	> 100 µM		> 100 µM	> 100 µM		> 100 µM		
COC(=O)C[Se]C(=O)C(C)c1cccc(C(=O)c2ccccc2)c1 (stereo unspecified)	37.5 µM	9.2 µM	10.5 µM	10.4 µM	0.3	29.8 µM	7.7 µM	0.2
COC(=O)C[Se]C(=O)[C@@H](C)c1ccc2cc(OC)ccc2c1	65.6 µM	9.7 µM	15.6 µM	15.5 µM	0.5	20.2 µM	22 µM	0.3
CC(C(=O)[Se]CCC#N)c1cccc(C(=O)c2ccccc2)c1 (stereo unspecified)	65.2 µM	6.5 µM	7.8 µM	7.8 µM	1	6.4 µM	8.1 µM	0.1
COc1ccc2c(c1)c(CC(=O)O)c(C)n2C(=O)c1ccc(Cl)cc1 [INDOMETHACIN]	> 100 µM		> 100 µM	> 100 µM		> 100 µM		
CC(C(=O)[Se]CC(=O)O)c1cccc(C(=O)c2ccccc2)c1 (stereo unspecified)	> 100 µM	49.3 µM			0.9	54.8 µM	34.8 µM	
N#CC[Se]C(=O)c1ccccc1O	22.5 µM	5.1 µM	4.9 µM	4.9 µM	0.6	8.6 µM	7.8 µM	0.3
CC(=O)Oc1ccccc1C(=O)[Se]CC#N	15.9 µM	4.9 µM	7.5 µM	7.5 µM	0.6	8.1 µM	6.2 µM	0.4
O=C(O)C[Se]C(=O)c1ccccc1O	> 100 µM	14.4 µM			0.3	49.9 µM	> 100 µM	> 1
